Columns and labels:
[1] = Half life in Sprague-Dawley rat at 3 mg/kg, po administered as single dose; format: ADME, organism-based; design: dose 3 mg/kg, route oral; conditions: in vivo
Method in brief: (§1)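 Male Sprague-Dawley rats, three per compound, receive a single oral dose by gavage in 1% carboxymethylcellulose in 0.9% saline, with food and water ad libitum. Plasma is sampled from 5 to 480 min and drug is quantified by positive-mode LC/MS/MS after acetonitrile/formic acid extraction. The lower limit of quantitation is about 2 ng/mL. Exposure is AUC(0→t) by the linear/log trapezoidal rule, and F is oral fractional bioavailability.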

[2] = molecular target: T1, C5a anaphylatoxin chemotactic receptor 1 (Homo sapiens) (UniProt P21730); test: Antagonist activity at C5a receptor in human PMNC assessed as inhibition of C5a-induced chemotaxis at 0.1 nM after 2 hrs by microtiter format trans-well migration assay; format: functional
T1 sequence (whole entry): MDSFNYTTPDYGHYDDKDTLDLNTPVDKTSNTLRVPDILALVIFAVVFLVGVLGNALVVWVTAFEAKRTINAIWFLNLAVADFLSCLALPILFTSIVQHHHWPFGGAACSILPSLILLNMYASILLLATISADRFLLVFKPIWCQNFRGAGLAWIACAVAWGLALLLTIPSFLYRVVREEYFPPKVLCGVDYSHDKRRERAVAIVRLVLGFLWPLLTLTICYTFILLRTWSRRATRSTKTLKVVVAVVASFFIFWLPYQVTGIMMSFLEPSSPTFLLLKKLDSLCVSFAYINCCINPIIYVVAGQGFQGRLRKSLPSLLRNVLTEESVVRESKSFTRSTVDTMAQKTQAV
Method in brief: (§2)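 Microtiter trans-well migration assay in Gey's balanced salt solution with 1 mg/mL endotoxin-free BSA, no fetal calf serum. Migration ran 2 h at 37 °C. Compounds dissolved in DMSO and added to both top and bottom compartments, final DMSO 1%.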

[3] = tested on: Mus musculus; test: Antiinflammatory activity in mouse assessed as inhibition of LPS-induced TNFalpha upregulation at 0.0075 ug, sc measured 2 hrs after LPS challenge; format: functional
Method in brief: (§3)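 Murine sublethal endotoxemia: LPS given intraperitoneally, with serum TNF-α measured 2 h after the LPS injection as the end point. Compound was given subcutaneously or orally. Vehicle was 0.6% DMSO and 1% carboxymethylcellulose (final concentrations) in sterile water. Effect is reported as % relative to control.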

[4] = tested on: THP-1; test: Endogenous chemoattractant activity at human THP1 cells assessed as cell migration at 10 uM after 2 hrs by microtiter format trans-well migration assay; format: functional
[5] = molecular target: C-C chemokine receptor type 5 (Homo sapiens) (UniProt P51681); test: Antagonist activity at CCR5 in human THP1 cells assessed as inhibition of CCL5-induced chemotaxis at 100 nM after 2 hrs by microtiter format trans-well migration assay; format: functional, cell-based; conditions: THP-1; method in brief: as §2
C-C chemokine receptor type 5 (Homo sapiens), sequence (P51681 whole entry, looked up): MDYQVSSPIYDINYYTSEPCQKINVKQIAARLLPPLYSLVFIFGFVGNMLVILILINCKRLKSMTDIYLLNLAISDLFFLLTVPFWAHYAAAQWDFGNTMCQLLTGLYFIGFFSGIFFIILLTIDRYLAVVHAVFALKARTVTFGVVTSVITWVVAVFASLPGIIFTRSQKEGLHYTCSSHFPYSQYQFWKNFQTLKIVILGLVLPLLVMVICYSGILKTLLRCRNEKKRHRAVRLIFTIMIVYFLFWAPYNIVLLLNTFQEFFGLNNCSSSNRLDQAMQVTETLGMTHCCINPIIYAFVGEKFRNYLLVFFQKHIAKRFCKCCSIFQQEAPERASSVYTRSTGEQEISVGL

[6] = tested on: Mus musculus; test: Antiinflammatory activity in mouse assessed as inhibition of LPS-induced TNFalpha upregulation at 0.025 mg, sc measured 2 hrs after LPS challenge; format: functional; method in brief: as §3
[7] = molecular target: C-X-C chemokine receptor type 4 (Homo sapiens) (UniProt P61073); test: Antagonist activity at CXCR4 in human THP1 cells assessed as inhibition of CXCL12-induced chemotaxis after 2 hrs by microtiter format trans-well migration assay; format: functional, cell-based; conditions: THP-1; method in brief: as §2
C-X-C chemokine receptor type 4 (Homo sapiens), sequence (P61073 whole entry): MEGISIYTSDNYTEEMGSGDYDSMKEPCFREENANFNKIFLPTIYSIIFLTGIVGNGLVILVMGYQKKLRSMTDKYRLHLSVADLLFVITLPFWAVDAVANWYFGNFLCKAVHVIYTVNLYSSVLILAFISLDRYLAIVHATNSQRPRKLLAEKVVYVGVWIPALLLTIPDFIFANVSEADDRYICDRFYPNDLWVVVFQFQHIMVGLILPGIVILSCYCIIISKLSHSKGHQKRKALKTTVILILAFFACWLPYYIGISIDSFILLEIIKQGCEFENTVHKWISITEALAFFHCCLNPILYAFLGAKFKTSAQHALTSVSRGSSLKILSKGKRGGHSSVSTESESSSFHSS

[8] = tested on: Mus musculus; test: Antiinflammatory activity in mouse assessed as inhibition of LPS-induced TNFalpha upregulation at 0.025 mg, po measured 2 hrs after LPS challenge; format: functional; method in brief: as §3
[9] = molecular target: T1, C5a anaphylatoxin chemotactic receptor 1 (Homo sapiens); test: Antagonist activity at C5a receptor in human PMNC assessed as inhibition of C5a-induced chemotaxis at 100 nM after 2 hrs by microtiter format trans-well migration assay; format: functional; method in brief: as §2
[10] = tested on: Mus musculus; test: Antiinflammatory activity in mouse assessed as inhibition of LPS-induced TNFalpha upregulation at 0.0025 mg, po measured 2 hrs after LPS challenge; format: functional; method in brief: as §3
[11] = molecular target: T2, C-C chemokine receptor type 1 (Homo sapiens) (UniProt P32246); test: Antagonist activity at CCR1 in human THP1 cells assessed as inhibition of CCL3-induced chemotaxis after 2 hrs by microtiter format trans-well migration assay; format: functional, cell-based; conditions: THP-1; method in brief: as §2
T2 sequence (whole entry): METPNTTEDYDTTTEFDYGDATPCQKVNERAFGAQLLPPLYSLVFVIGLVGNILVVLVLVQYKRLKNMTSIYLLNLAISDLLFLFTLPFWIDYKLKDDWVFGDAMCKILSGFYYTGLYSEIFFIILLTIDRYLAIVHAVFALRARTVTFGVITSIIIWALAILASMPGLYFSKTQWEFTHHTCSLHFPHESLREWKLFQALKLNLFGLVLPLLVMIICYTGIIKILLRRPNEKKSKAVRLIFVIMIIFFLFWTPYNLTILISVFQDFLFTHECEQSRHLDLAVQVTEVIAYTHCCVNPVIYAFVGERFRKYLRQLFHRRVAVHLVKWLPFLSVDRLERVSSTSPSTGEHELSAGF

[12] = Antagonist activity at Interleukin-8 receptor in human PMNC assessed as inhibition of CXCL8-induced chemotaxis at 0.1 nM after 2 hrs by microtiter format trans-well migration assay; format: functional; method in brief: as §2
[13] = Cmax in Sprague-Dawley rat at 3 mg/kg, po administered as single dose; format: ADME, organism-based; design: dose 3 mg/kg, route oral; conditions: in vivo; method in brief: as §1
[14] = Clearance in Sprague-Dawley rat at 1 mg/kg, iv administered as single dose; format: ADME, organism-based; design: dose 1 mg/kg, route intravenous; conditions: in vivo
Method in brief: (§4)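 Male Sprague-Dawley rats, three per compound, receive a single intravenous dose in 5% DMSO in 0.9% saline. Food and water are given ad libitum. Plasma is taken at 5, 15, 30, 60, 120, 180, 240 and 480 min. Drug is measured by LC/MS/MS after extraction with 0.1% formic acid in acetonitrile. The curve is back-extrapolated to time zero assuming an initial volume of 0.26 L/kg.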

[15] = tested on: Mus musculus; test: Antiinflammatory activity in po dosed mouse assessed as inhibition of LPS-induced TNFalpha upregulation measured 2 hrs after LPS challenge; format: functional
[16] = Antagonist activity at Interleukin-8 receptor in human PMNC assessed as inhibition of CXCL8-induced chemotaxis after 2 hrs by microtiter format trans-well migration assay; format: functional; conditions: read-out: ED50 (the source's name); method in brief: as §2
[17] = molecular target: C-C chemokine receptor type 2 (Homo sapiens) (UniProt P41597); test: Antagonist activity at CCR2 in human THP1 cells assessed as inhibition of CCL2-induced chemotaxis at 0.01 nM after 2 hrs by microtiter format trans-well migration assay; format: functional, cell-based; conditions: THP-1; method in brief: as §2
C-C chemokine receptor type 2 (Homo sapiens), sequence (P41597 whole entry, looked up): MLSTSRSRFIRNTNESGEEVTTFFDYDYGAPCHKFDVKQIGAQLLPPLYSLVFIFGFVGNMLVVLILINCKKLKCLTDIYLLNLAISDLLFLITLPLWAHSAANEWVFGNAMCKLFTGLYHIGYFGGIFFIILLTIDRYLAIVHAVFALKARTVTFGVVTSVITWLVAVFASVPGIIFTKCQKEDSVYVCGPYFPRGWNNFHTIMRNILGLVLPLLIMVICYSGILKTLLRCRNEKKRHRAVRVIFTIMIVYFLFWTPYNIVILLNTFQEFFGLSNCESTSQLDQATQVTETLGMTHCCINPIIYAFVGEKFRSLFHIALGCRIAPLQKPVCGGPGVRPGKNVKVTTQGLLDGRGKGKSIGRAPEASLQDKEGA

[18] = tested on: THP-1; test: Endogenous chemoattractant activity at human THP1 cells assessed as cell migration at 1 uM after 2 hrs by microtiter format trans-well migration assay; format: functional
[19] = tested on: THP-1; test: Endogenous chemoattractant activity at human THP1 cells assessed as cell migration at 0.001 nM after 2 hrs by microtiter format trans-well migration assay; format: functional
[20] = Volume of distribution at steady state in Sprague-Dawley rat at 1 mg/kg, iv administered as single dose; format: ADME, organism-based; design: dose 1 mg/kg, route intravenous; conditions: in vivo, read-out: Vdss; method in brief: as §4
[21] = molecular target: T2, C-C chemokine receptor type 1 (Homo sapiens); test: Antagonist activity at CCR1 in human THP1 cells assessed as inhibition of CCL3-induced chemotaxis at 1000 nM after 2 hrs by microtiter format trans-well migration assay; format: functional, cell-based; conditions: THP-1; method in brief: as §2
[22] = molecular target: T1, C5a anaphylatoxin chemotactic receptor 1 (Homo sapiens); test: Antagonist activity at C5a receptor in human PMNC assessed as inhibition of C5a-induced chemotaxis at 10 nM after 2 hrs by microtiter format trans-well migration assay; format: functional; method in brief: as §2
[23] = molecular target: C-C chemokine receptor type 5 (Homo sapiens) (UniProt P51681); test: Antagonist activity at CCR5 in human THP1 cells assessed as inhibition of CCL5-induced chemotaxis at 0.01 nM after 2 hrs by microtiter format trans-well migration assay; format: functional, cell-based; conditions: THP-1; method in brief: as §2

half-life [1]: 1.7 h
inhibition [5]: 92.5%
ED50 [7]: 1 nM
ED50 [11]: 0.15 nM
Cmax [13]: 60 ng/mL
clearance [14]: 40 mL/min/kg
inhibition [17]: 12%
Vd [20]: 2 L/kg
inhibition [21]: 99.5%
inhibition [23]: 8.5%
Compound: CCCCCCCCCCC(C)(C)C(=O)N[C@H]1CCCCNC1=O
inhibition [2]: 26.5%
inhibition (INH) [3]: 54%
Activity [4]: 2540%
inhibition (INH) [6]: 64%
inhibition (INH) [8]: 44%
inhibition [9]: 16%
inhibition (INH) [10]: 0%
inhibition at 0.0001 µM [12]: 12.5%
ED50 [15]: 0.3 mg/kg
EC50 [16]: 0.3 nM
Activity [18]: 4626%
Activity [19]: 4282%
inhibition [22]: -3%

Source: ChEMBL document CHEMBL1136923, “Highly potent, orally available anti-inflammatory broad-spectrum chemokine inhibitors” (J Med Chem, 2009)
